OX1R antag-1 – antagonists of human orexin 1 receptor (OX1R); Orexin/Hypocretin receptor type 1 (Homo sapiens), O43613; OX1R-expressing cells, FRET antagonist read-out; inhibition, % at 6.6 µM; hit rate 1.8% among 330,000; AID 485270, 2010; in the data active = inhibition mostly above about 38%, no sharp cut-off; inactive = mostly below about 40%;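 also: 0% = agonist challenge alone and 100% = reference antagonist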
TAAR1 ag – human TAAR1 agonists, primary screen, Fluo-8 calcium fluorescence, CHO RD-HGA16 cells. activation, % at 3 µM. Trace amine-associated receptor 1 (Homo sapiens), Q96RJ0. AID 624467, 2012. vehicle wells 0%, saturating PEA agonist 100%. hit rate 0.99% among 360,000;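 active = activation above the mean activation of all test compounds in the run plus 3 SD, cut at about 38% in these data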
Target sequence (Q96RJ0 whole entry, looked up): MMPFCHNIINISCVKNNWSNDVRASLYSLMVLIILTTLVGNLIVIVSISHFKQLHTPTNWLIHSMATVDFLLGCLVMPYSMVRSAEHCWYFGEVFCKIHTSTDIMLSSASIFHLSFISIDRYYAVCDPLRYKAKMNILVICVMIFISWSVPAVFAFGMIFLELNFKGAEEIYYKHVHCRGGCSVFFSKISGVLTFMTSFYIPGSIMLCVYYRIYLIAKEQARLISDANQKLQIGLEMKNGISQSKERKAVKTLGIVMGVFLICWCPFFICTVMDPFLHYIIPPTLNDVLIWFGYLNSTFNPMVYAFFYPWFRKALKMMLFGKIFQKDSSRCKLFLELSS
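Test system: RD-HGA16 (CHO) cells co-expressing Gα16 and hTAAR1 | Doses: Single dose, 3 µM | Schedule: 17-24 h seeding, 75 min 37 °C dye, 30 min RT | Evaluation: % activation from peak over basal fluorescence ratio, DMSO-to-PEA scaled | Technique: Kinetic Fluo-8 calcium fluorescence | Benchmarks: Low control DMSO, high control PEA (EC100)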
CHO parental Ca – ATP-evoked calcium signal inhibitors, parental CHO, primary screen, counter-screen for OX1R antagonist project, cell-based, fluorescence, Fluo-8 calcium dye; parental CHO-K1, ATP-induced calcium, Fluo-8 fluorescence; inhibition, % at 5.6 µM; hit rate 0.63% among 330,000;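 active = inhibition above that plate's mean sample inhibition plus 3 SD, cut at about 26% in these data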;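 also: 0% = ATP-challenged DMSO wells and 100% = DMSO wells without ATP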
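Assay system: untransfected parental CHO cell line. Also added: ATP agonist challenge. Dosing: one dose, 5.6 µM nominal. Measured by: Fluo-8 fluorescence. Read-out: % inhibition. Benchmarks: ATP wells versus no-ATP DMSO wells. Repeats: no replicates.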
GPR7 antagonist – GPR7 receptor antagonists, primary screen, cell-based, fluorescence, single concentration; Neuropeptides B/W receptor type 1 (Homo sapiens), P48145; AID 1861, 2009; hit rate 1.1% among 290,000; GPR7-expressing cells, fluorescence antagonist assay; inhibition, % at 4.4 µM; in the data active = inhibition above about 16%, passing the limit was not always enough;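 also: cells stimulated with the agonist NPW; 0% = agonist with vehicle and 100% = vehicle without agonist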
Target sequence (P48145 whole entry, looked up): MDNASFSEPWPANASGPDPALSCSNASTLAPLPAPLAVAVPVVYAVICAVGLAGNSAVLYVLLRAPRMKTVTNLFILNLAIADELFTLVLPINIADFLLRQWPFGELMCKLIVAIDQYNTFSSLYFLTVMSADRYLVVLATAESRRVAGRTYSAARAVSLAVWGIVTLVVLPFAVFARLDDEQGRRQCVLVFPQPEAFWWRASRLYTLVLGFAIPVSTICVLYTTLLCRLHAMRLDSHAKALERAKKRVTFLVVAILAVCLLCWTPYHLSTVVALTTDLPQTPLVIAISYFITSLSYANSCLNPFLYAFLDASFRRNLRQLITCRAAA
TAAR1 antag – human TAAR1 antagonists, primary screen, Fluo-8 calcium fluorescence, CHO RD-HGA16 cells; inhibition, % at 3 µM; antagonist; hit rate 1.5% among 360,000; Trace amine-associated receptor 1 (Homo sapiens), Q96RJ0;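 active = inhibition above a per-plate cutoff, the mean inhibition of test compounds on that plate plus 3 SD, cut at about 49% in these data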;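 also: 0% = DMSO plus EC80 beta-PEA response and 100% = DMSO alone without agonist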
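Test system: RD-HGA16 CHO cells with stable hTAAR1 and Gα16 / Probe or stimulus: EC80 β-phenethylamine stimulus / Times: seeding 17-24 h prior, 75-min 37 °C, 30-min RT dye loading / Detection: Fluo-8 calcium-sensitive fluorescence / Read-out basis: % inhibition scaled between DMSO and EC80 PEA controls / Repeats: singlicate, one well per test compound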
OX1R antag-2 – OX1R (HCRTR1) antagonists, primary screen, fluorescence, CHO/OX1R cells, Fluo-8 calcium, orexin A | Orexin/Hypocretin receptor type 1 (Homo sapiens), O43613 | Fluo-8 calcium fluorescence | inhibition, % at 5 µM | hit rate 0.43% among 330,000 | AID 434989, 2010;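 active = inhibition above its plate's threshold, mean inhibition of all tested compounds on the plate plus 3 SD, cut at about 37% in these data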;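 also: 0% = orexin A challenge wells and 100% = SB-334867-A antagonist wells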
* marks the source's active call; other numbers are inactive results. Hits are enriched below; roughly 4.5% of the tested compounds scored in any of these assays.

Results for COc1cccc(CNC(=O)[C@H]2CCCN2C(=O)[C@H]2CCCN2C(=O)c2cccc(Cl)c2)c1 ?
TAAR1 ag: 1; TAAR1 antag: -18

How did COc1ccc(C(N)c2csc(Nc3ncccn3)n2)cc1 (stereo unspecified) do in these assays?
TAAR1 ag: 2; TAAR1 antag: -22

Results for Cc1nn(C)c(C)c1CN(C)S(=O)(=O)c1ccc2ccccc2c1 ?
OX1R antag-1: 53*; TAAR1 ag: 7; CHO parental Ca: 38*; GPR7 antagonist: 14; TAAR1 antag: 23; OX1R antag-2: 27

What do the screens show for `COc1ccc(C2=Nn3c(nnc3-c3ccccc3F)SC2)cc1OC1CCCC1`?
OX1R antag-1: 23; TAAR1 ag: 3; CHO parental Ca: -12; TAAR1 antag: 66*; OX1R antag-2: 32

What do the screens show for `O=C(/C=C/c1ccc([N+](=O)[O-])s1)N1CCCCC1`?
OX1R antag-1: 74*; TAAR1 ag: 1; CHO parental Ca: -25; GPR7 antagonist: -17; TAAR1 antag: -1; OX1R antag-2: -31

Results for C[C@H](O)[C@@H]1C(=O)N2CCc3c([nH]c4cccc(-c5ccccc5)c34)[C@@H]2C[C@@H]1N(C)C(=O)c1ccccc1 ?
TAAR1 ag: 1; TAAR1 antag: -13

How did COC(=O)C1=C(C)NC(=O)NC1c1cc(Cl)ccc1OC (stereo unspecified) do in these assays?
OX1R antag-1: 8; TAAR1 ag: 5; CHO parental Ca: 5; GPR7 antagonist: -10; TAAR1 antag: 6; OX1R antag-2: -33

How did O=C(Nc1ccc([N+](=O)[O-])cc1)Nc1cnccn1 do in these assays?
OX1R antag-1: 67*; TAAR1 ag: 6; CHO parental Ca: 2; GPR7 antagonist: 13; TAAR1 antag: -11; OX1R antag-2: 6

What do the screens show for `COc1ccc(CCNc2ccc(N3C(=O)CC(C)C3=O)cc2[N+](=O)[O-])cc1OC` (stereo unspecified)?
OX1R antag-1: 59; TAAR1 ag: 11; CHO parental Ca: 54*; GPR7 antagonist: -5; TAAR1 antag: 50*; OX1R antag-2: 28

Results for CCN1CCN(CCNC(=O)c2ccc3c(c2)N(Cc2ccc(F)cc2)C(=O)/C(=C/c2ccccc2)S3)CC1 ?
OX1R antag-1: 19; TAAR1 ag: 18; CHO parental Ca: 14; GPR7 antagonist: 29*; TAAR1 antag: 29; OX1R antag-2: -15

How did CN(C=[N+](C)C)c1cccc2c1C(=O)c1ccccc1C2=O do in these assays?
OX1R antag-1: 75*; TAAR1 ag: 1; CHO parental Ca: -2; GPR7 antagonist: -10; TAAR1 antag: -3; OX1R antag-2: -12

How did O=C(NCc1ccccn1)c1cc(-c2ccc(-c3ccccc3)cc2)nc2ccccc12 do in these assays?
OX1R antag-1: 13; TAAR1 ag: 7; CHO parental Ca: -18; GPR7 antagonist: -12; TAAR1 antag: 51*; OX1R antag-2: -30

How did Cc1ccc(CCNC(=O)CCS(=O)(=O)c2ccc3c(c2)oc(=O)n3C)cc1 do in these assays?
OX1R antag-1: 3; TAAR1 ag: 3; CHO parental Ca: -19; GPR7 antagonist: 8; TAAR1 antag: -29; OX1R antag-2: -29

How did COc1ccccc1N1CCN(c2ccc3c(c2)S(=O)(=O)c2cccc(C(=O)NCC4CC4)c2C3=O)CC1 do in these assays?
TAAR1 ag: 13; TAAR1 antag: 54*

Results for COCc1cc(N2CCN(C(=O)OC(C)(C)C)C[C@@H]2C)ccc1N1CC[C@@H](O)C1 ?
TAAR1 ag: 2; TAAR1 antag: -2

Results for CC(C)Cn1c(N)c(C(=O)COC(=O)/C=C/c2ccccc2)c(=O)n(C)c1=O ?
OX1R antag-1: 46; TAAR1 ag: 7; CHO parental Ca: 78*; TAAR1 antag: 9; OX1R antag-2: 47

How did O=c1[nH][nH]c(=S)n1C1CCCCC1 do in these assays?
OX1R antag-1: 7; CHO parental Ca: -8; GPR7 antagonist: -3; OX1R antag-2: -3

What do the screens show for `O=C(c1sc2ccccc2c1Cl)N1CCN(CCc2ccccn2)CC1`?
OX1R antag-1: 6; TAAR1 ag: 4; CHO parental Ca: -24; GPR7 antagonist: -11; TAAR1 antag: 1; OX1R antag-2: -30

How did CCOC(=O)c1c2c(n(C)c1C)C(=O)C(=O)c1ccc(Br)cc1-2 do in these assays?
OX1R antag-1: 14; TAAR1 ag: 8; CHO parental Ca: -35; GPR7 antagonist: -7; TAAR1 antag: -13; OX1R antag-2: -10

How did Cc1cccc2nc(-c3cccc(NC(=O)Cc4ccccc4)c3)cn12 do in these assays?
OX1R antag-1: 32; TAAR1 ag: -1; CHO parental Ca: -25; GPR7 antagonist: -6; TAAR1 antag: -5; OX1R antag-2: -41

Results for COc1cc([N+](=O)[O-])ccc1NC(=O)N1CCCCCC1 ?
OX1R antag-1: 13; TAAR1 ag: -3; CHO parental Ca: -1; GPR7 antagonist: -10; TAAR1 antag: -19; OX1R antag-2: -20

How did CCCCNc1c(-c2ccc(OC)c(SC3CCCCC3)c2)nc2ccc(C)cn12 do in these assays?
OX1R antag-1: 32*; TAAR1 ag: 26; CHO parental Ca: 98*; TAAR1 antag: 85*; OX1R antag-2: 90*

How did O=C(NCc1cccnc1)c1ccc(Cl)c(S(=O)(=O)N2CCCCCC2)c1 do in these assays?
OX1R antag-1: 25; TAAR1 ag: 3; CHO parental Ca: -23; GPR7 antagonist: -23; TAAR1 antag: 16; OX1R antag-2: -41

What do the screens show for `O=C(NCCc1ccccn1)c1c(-c2ccsc2)sc2ccccc12`?
OX1R antag-1: 48*; TAAR1 ag: 5; CHO parental Ca: -32; TAAR1 antag: -11; OX1R antag-2: -22

What do the screens show for `O=C(O)c1ccc(N/N=C/c2cc(Br)cs2)cc1`?
OX1R antag-1: -5; TAAR1 ag: 38*; CHO parental Ca: 8; GPR7 antagonist: 8; TAAR1 antag: 7; OX1R antag-2: 3

How did Nc1cccc2c(=O)[nH][nH]c(=O)c12 do in these assays?
TAAR1 ag: 1; TAAR1 antag: 6

What do the screens show for `CCCCN(C(=O)c1ccc([N+](=O)[O-])s1)c1c(N)n(CCCC)c(=O)[nH]c1=O`?
OX1R antag-1: 63*; TAAR1 ag: 8; CHO parental Ca: -9; TAAR1 antag: -27; OX1R antag-2: -21

What do the screens show for `CCOC(=O)N1CCC2(CC1)CC(=O)c1cc(O)ccc1O2`?
OX1R antag-1: 19; TAAR1 ag: 3; CHO parental Ca: -9; GPR7 antagonist: 18*; TAAR1 antag: -11; OX1R antag-2: -1
